The list is not random: actives were taken first. Their share in the collection is about 2.6%.
T cruzi repl – T. cruzi replication inhibition | inhibition, % (concentration not given with the values) | T. cruzi beta-gal in NIH3T3, luminescence, 90 h | 1.4% of 300,000 active | AID 1885;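 active = mean inhibition across valid replicates above about 55%, limit read from the data; inconclusive = mean below that limit but half or more replicates reach it; inactive = mean below it, under half of replicates reach it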;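 note: signal also drops with host cell toxicity which is not excluded here; 0% = plate median of DMSO wells and 100% = zero luminescence signal; higher percent means less beta-gal luminescence so fewer parasites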
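Incubation – ≥90 h infection period, 3 h prior cell attachment · System – NIH/3T3 fibroblasts plus reporter T. cruzi · Doses – compound pinned at 50 nL/well, DMSO · Read-out basis – percent inhibition of parasite-derived β-gal signal · Signal – luminescent β-galactosidase signal after 60 min lysis · Also added – 5000 T. cruzi trypomastigotes/well · Medium – Low-serum DMEM with 2% FBS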
PolyA inh – blocks polyadenylation in yeast reporter cells; S. cerevisiae SKY197-pL101 polyadenylation reporter, beta-gal luminescence; efflux-impaired pdr1/pdr3 knockout yeast; score 100 = 6 SD above DMSO; activity score, % at 12 µM; 0.02% of 300,000 active;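 active = lowest replicate activity score at least 50, where 100 means six control SD above control mean; inconclusive = lowest score under 50 but half or more replicates reach 50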;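 note: yeast exposed to compound for 9 h at 30 °C; higher score means more reporter readthrough which indicates perturbed polyadenylation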
CHT inh – inhibitors of human choline transporter CHT | CHT-expressing cells, membrane potential dye, choline response; stronger effect = lower value | 0.86% of 310,000 active | B-score at 10 µM | Q9GZV3 | AID 488975;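 active = B-score over 3 SD under the library average, and starting fluorescence ratio not unusually high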;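 note: choline stimulus applied at its EC90 after an EC20 pre-addition; B-score computed on integrated fluorescence ratio after choline addition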
Target sequence (Q9GZV3 whole entry, looked up): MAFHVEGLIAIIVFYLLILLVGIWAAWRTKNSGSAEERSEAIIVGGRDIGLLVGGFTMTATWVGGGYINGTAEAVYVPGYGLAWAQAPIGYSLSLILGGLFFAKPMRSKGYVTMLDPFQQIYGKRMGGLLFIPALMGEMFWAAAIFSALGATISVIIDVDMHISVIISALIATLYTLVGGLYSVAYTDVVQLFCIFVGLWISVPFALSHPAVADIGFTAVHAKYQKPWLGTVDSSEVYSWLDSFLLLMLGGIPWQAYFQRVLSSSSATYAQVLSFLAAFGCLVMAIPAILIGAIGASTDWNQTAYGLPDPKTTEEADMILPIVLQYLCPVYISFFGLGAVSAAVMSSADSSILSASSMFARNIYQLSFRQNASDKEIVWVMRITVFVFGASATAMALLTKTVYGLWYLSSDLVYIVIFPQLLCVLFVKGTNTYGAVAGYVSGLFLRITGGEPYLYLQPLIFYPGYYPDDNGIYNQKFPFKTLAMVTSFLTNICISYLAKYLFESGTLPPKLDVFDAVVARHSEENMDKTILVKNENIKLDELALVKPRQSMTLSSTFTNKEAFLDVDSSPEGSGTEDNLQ
CHT allo act – allosterically activates the human high affinity choline transporter; Q9GZV3; CHT-expressing cells, membrane potential dye, choline EC20; stronger effect = higher value; LV-AA mutant CHT in HEK293 cells; B-score at 10 µM; 0.49% of 310,000 active;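 active = initial fluorescence not abnormally high and integrated response B-score, plate-corrected, over 3 SD above library mean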
CHT inh conf – confirmation of human choline transporter CHT inhibitors. shares compounds with CHT inh. CHT-expressing cells, choline membrane potential dye; LV-to-AA substituted CHT, HEK293 cells. CHT activity remaining % of control (stronger effect = lower value), % at 10 µM. 70% of 2,400 active;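 active = choline transporter activity left, mean of duplicates at 10 µM, below buffer-only control mean minus 3 SD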;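 note: depolarization triggered by choline at its EC90 following an EC20 pre-addition; 0% = hemicholinium-3 full block and 100% = buffer-only control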
HEK293 MPD ctr – counter-screen for CHT inhibitors: effect in parental HEK293 cells. membrane potential ratio readout (active if shifted either direction beyond buffer ±3SD; no single direction) at 10 µM. membrane potential dye, choline response; active = decrease or increase beyond buffer ±3SD. AID 493222. 4% of 2,400 active. shares compounds with CHT inh;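 note: parental cells lack the transporter so any hit is non-specific; ratio is peak minus trough fluorescence over baseline after EC90 choline challenge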
Numbers without * were called inactive.

Cc1coc2cc3oc(=O)c(CCC(=O)NCCN4CCOCC4)c(C)c3cc12 was read as T cruzi repl -16, PolyA inh 20, CHT inh inactive and CHT allo act inactive.
For CCCC(=O)NC(=S)Nc1cccc(NC(=O)c2ccccc2Cl)c1 the results were T cruzi repl -22, PolyA inh -8, CHT inh -12*, CHT allo act inactive, CHT inh conf 14%* and HEK293 MPD ctr inactive.
`COCCN1CCN(Cc2nc(Cc3ccc(OC)c(OC)c3)no2)CC1` gave T cruzi repl -4, PolyA inh -9, CHT inh inactive and CHT allo act inactive.
Cc1nc2cc(NC(=O)N3CCC(c4ccccc4)C3)ccc2n1C (stereo not given) was read as T cruzi repl 15, PolyA inh -2, CHT inh inactive and CHT allo act inactive.
Screening Cc1cccc(N(CC(=O)Nc2cccnc2)S(C)(=O)=O)c1 returned T cruzi repl -10, PolyA inh 7, CHT inh inactive and CHT allo act inactive.
O=C(CSCc1cnn(-c2ccccc2)c1-n1cccc1)NCc1cccs1 was read as T cruzi repl 11, PolyA inh 12, CHT inh -6.5*, CHT allo act inactive, CHT inh conf inactive and HEK293 MPD ctr inactive.
`O=C(Nc1ccc(OCc2ccccc2)cc1)Nc1ccccc1C(=O)NCCCN1CCOCC1` gave T cruzi repl 5, PolyA inh 12, CHT inh -5*, CHT allo act inactive, CHT inh conf 44%* and HEK293 MPD ctr inactive.
Screening CC(NS(=O)(=O)OCC(Cl)(Cl)Cl)c1ccc(Br)cc1 (stereo not given) returned T cruzi repl -4, PolyA inh -7, CHT inh -5.2*, CHT allo act inactive, CHT inh conf 67%* and HEK293 MPD ctr inactive.
O=C(O)CC(NC(=O)C1c2ccccc2Oc2ccccc21)c1ccc(OC2CCCC2)cc1 (stereo not given) was read as T cruzi repl 5, PolyA inh 14, CHT inh -5.2*, CHT allo act inactive, CHT inh conf inactive and HEK293 MPD ctr inactive.
Cc1ccc(CNC(=O)CNC(=O)c2c(C)nn(C)c2Cl)cc1 was read as T cruzi repl -2, PolyA inh 0, CHT inh inactive and CHT allo act inactive.
`O=C(O)CC(c1ccc(C(F)(F)F)cc1)N1Cc2ccccc2C1=O` (stereo not given) gave T cruzi repl -8, PolyA inh 0, CHT inh inactive and CHT allo act inactive.
N=c1n(Cc2ccc(Cl)cc2)c2ccccc2n1CC(O)COc1ccccc1 (stereo not given) was read as T cruzi repl 37, PolyA inh 4, CHT inh -9.2*, CHT allo act inactive, CHT inh conf 46%* and HEK293 MPD ctr inactive.
For CC(C)(C)NCC(O)c1cc(O)cc(O)c1 (stereo not given) the results were T cruzi repl 3, PolyA inh -11, CHT inh -5.9*, CHT allo act inactive, CHT inh conf 45%* and HEK293 MPD ctr inactive.
Screening COc1ccc(-n2c(C)cc(C(=O)CSc3nnc(-c4ccoc4C)n3C)c2C)cc1 returned T cruzi repl 20, PolyA inh 3, CHT inh -5.1*, CHT allo act inactive, CHT inh conf 66%* and HEK293 MPD ctr inactive.
C(=N\Nc1ccccc1)/c1ccc(N2CCOCC2)cc1 was read as T cruzi repl 18, PolyA inh -16, CHT inh inactive and CHT allo act inactive.
Screening CCOCCCNC(=O)c1cn(CC)c2ccc(S(=O)(=O)N(C)C3CCCCC3)cc2c1=O returned T cruzi repl 18, PolyA inh 9, CHT inh inactive and CHT allo act inactive.
`CC(=O)Nc1ccc(Nc2nc(-c3sc(NC(C)=O)nc3C)cs2)cc1` gave T cruzi repl -4, PolyA inh -1, CHT inh inactive and CHT allo act inactive.
Screening CCCCCCn1c(SCCN2CCOCC2)nc2c1c(=O)[nH]c(=O)n2C returned T cruzi repl -9, PolyA inh 6, CHT inh inactive and CHT allo act inactive.
Screening CC(Oc1cccc(Cl)c1)C(=O)Nc1ccncc1 (stereo not given) returned T cruzi repl -12, PolyA inh -2, CHT inh inactive and CHT allo act inactive.
For O=C(Cn1cnc([N+](=O)[O-])n1)NCCO the results were T cruzi repl -3, PolyA inh inconclusive, CHT inh inactive and CHT allo act inactive.
Cc1cccc(C)c1NC(=O)CSc1cc(C(=O)c2nccn2C)c2ccccc2n1 was read as T cruzi repl 8, PolyA inh 1, CHT inh -9.5*, CHT allo act inactive, CHT inh conf inactive and HEK293 MPD ctr inactive.
For CS(=O)(=O)N(CC(O)Cn1c2ccccc2c2ccccc21)c1ccccc1 (stereo not given) the results were T cruzi repl 19, PolyA inh 7, CHT inh inactive, CHT allo act inactive, CHT inh conf inactive and HEK293 MPD ctr inactive.
`COc1cc(/C=C2/C(=O)ON=C2c2ccccc2)ccc1O` gave T cruzi repl 5, PolyA inh -14, CHT inh -6.7*, CHT allo act inactive, CHT inh conf 37%* and HEK293 MPD ctr inactive.
Screening Nc1ncc(Br)cc1S(=O)(=O)Nc1cc(C(F)(F)F)cc(C(F)(F)F)c1 returned T cruzi repl -36, PolyA inh 2, CHT inh -12*, CHT allo act inactive, CHT inh conf 29%* and HEK293 MPD ctr inactive.
Screening Cc1cc(C)c2sc(N(CCCN(C)C)C(=O)c3ccc(S(=O)(=O)N4CCc5ccccc5C4)cc3)nc2c1 returned T cruzi repl 47, PolyA inh 1, CHT inh inactive and CHT allo act inactive.
`O=C(CN1CCC(NC(=O)c2ccccc2F)CC1)Nc1ccc2c(c1)OCCO2` gave T cruzi repl -3, PolyA inh 29, CHT inh -5*, CHT allo act inactive, CHT inh conf inactive and HEK293 MPD ctr inactive.
For O=C(NC1CCCCC1)C(c1ccc2ncccc2c1)N(Cc1ccc2c(c1)OCO2)C(=O)c1cccs1 (stereo not given) the results were T cruzi repl 25, PolyA inh -31, CHT inh -10*, CHT allo act inactive, CHT inh conf 25%* and HEK293 MPD ctr inactive.
Screening O/N=C/c1ccc2cccc(OCc3ccccc3)c2n1 returned T cruzi repl -7, PolyA inh -22, CHT inh inactive and CHT allo act inactive.
Cc1cc(CN(C)C(=O)c2cc(COc3ccc(F)cc3Cl)on2)n[nH]1 was read as T cruzi repl -15, PolyA inh -6, CHT inh -6*, CHT allo act inactive, CHT inh conf 55%* and HEK293 MPD ctr inactive.

Bioassay records: PubChem, several laboratories
